Measured values published in BindingDB's records for doi:10.1021/jm060253o (University of Bologna, 2006).

Key:
[1] = target: Breakpoint cluster region protein/Tyrosine-protein kinase ABL1 (Homo sapiens, UniProt P00519+P11274); assay: Antiproliferative activity against human K562 cell line expressing Bcr-Abl
Method in brief: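 Cell growth inhibition measured by counting cells with an automatic cell counter in sensitive HL60, MDR HL60R and Bcr-Abl-expressing K562 cells. IC50 is the concentration inhibiting 50% of cell growth.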

[2] = Antiproliferative activity against MDR human HL60R cell line

Sequence of Breakpoint cluster region protein/Tyrosine-protein kinase ABL1 (P00519 whole entry): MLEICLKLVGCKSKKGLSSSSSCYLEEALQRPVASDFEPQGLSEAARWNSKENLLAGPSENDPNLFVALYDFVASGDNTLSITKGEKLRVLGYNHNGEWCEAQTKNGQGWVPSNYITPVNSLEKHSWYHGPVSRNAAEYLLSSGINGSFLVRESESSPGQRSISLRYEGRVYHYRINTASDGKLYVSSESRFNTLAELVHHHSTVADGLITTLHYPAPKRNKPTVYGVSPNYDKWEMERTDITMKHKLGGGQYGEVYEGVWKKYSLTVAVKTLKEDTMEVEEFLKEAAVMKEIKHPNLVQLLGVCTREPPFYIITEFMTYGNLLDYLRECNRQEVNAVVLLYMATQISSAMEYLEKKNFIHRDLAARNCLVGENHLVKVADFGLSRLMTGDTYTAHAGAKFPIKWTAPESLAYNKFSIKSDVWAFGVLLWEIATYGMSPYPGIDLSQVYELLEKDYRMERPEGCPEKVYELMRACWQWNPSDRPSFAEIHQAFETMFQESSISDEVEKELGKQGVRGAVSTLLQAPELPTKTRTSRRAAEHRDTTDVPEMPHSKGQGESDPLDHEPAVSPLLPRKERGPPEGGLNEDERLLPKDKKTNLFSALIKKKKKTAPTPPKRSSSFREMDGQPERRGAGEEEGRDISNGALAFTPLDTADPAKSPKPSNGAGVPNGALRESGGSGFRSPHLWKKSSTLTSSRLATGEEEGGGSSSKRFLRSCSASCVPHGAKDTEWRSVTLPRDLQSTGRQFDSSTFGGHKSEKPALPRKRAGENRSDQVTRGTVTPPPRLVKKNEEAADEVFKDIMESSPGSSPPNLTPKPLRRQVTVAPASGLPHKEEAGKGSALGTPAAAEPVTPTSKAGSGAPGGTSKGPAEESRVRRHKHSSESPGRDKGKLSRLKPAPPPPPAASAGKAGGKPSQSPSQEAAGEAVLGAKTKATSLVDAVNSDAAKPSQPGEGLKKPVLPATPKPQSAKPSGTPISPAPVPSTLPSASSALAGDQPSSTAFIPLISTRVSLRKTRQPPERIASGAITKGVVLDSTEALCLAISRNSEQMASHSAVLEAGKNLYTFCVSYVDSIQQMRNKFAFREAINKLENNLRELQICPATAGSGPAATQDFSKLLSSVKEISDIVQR
Sequence of Breakpoint cluster region protein/Tyrosine-protein kinase ABL1 (P11274 whole entry): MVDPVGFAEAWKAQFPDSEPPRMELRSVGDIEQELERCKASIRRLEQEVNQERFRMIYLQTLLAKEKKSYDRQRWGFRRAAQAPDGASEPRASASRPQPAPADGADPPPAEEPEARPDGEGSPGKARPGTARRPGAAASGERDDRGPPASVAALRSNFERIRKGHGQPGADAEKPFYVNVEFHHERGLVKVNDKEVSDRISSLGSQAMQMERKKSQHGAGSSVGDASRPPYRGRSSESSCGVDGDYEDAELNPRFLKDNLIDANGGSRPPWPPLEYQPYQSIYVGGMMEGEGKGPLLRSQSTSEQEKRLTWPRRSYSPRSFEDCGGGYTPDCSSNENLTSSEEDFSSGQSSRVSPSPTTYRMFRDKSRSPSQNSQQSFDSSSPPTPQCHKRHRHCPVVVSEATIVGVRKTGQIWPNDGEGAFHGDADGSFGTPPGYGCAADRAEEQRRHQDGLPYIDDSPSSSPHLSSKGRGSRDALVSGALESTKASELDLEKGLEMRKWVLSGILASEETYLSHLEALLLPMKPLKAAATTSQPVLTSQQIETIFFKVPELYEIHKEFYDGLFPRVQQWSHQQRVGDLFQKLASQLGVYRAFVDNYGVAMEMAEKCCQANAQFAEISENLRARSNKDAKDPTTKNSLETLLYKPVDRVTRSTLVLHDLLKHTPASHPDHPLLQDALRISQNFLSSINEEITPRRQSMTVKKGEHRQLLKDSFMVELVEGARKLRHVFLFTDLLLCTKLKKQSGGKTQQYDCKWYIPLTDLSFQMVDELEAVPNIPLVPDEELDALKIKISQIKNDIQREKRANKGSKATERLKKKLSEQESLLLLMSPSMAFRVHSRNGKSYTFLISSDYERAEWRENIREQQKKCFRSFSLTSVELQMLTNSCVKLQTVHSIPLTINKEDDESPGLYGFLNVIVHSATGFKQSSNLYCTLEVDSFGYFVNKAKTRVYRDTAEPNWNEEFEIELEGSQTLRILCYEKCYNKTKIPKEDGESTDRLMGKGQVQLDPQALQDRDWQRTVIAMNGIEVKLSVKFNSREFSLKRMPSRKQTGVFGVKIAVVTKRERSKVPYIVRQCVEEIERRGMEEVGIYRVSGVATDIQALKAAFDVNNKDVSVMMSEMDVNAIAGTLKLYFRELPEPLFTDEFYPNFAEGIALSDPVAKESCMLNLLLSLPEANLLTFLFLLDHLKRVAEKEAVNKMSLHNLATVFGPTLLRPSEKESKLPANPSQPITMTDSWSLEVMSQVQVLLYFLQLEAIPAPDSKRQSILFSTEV

| IC50 [1] [µM] | Structure (SMILES) | IC50 [2] [µM] |
| --- | --- | --- |
| 20 | Oc1cc(O)cc(-c2ccc3cc(O)ccc3c2)c1 [5-(6-hydroxy-naphtalen-2-yl)-benzene-1,3-diol] | – |
| 10 | COc1cc(/C=C/c2ccc(O)cc2)cc(OC)c1 [4-[2-(3,5-Dimethoxy-phenyl)-vinyl]-phenol] | 42 |
| 24 | COc1cc(/C=C/c2ccccc2O)cc(OC)c1 [2-[(E)-2-(3,5-dimethoxy-phenyl)-vinyl]-phenol] | 68 |
| 6 | COc1ccc(-c2ccccc2-c2cc(OC)cc(OC)c2)cc1 [4,3'',5''-trimethoxy-[1,1';2',1'']-terphenyl] | – |
| 16 | COc1cc(/C=C/c2cc(Cl)ccc2O)cc(OC)c1 [4-chloro-2-[(E)-2-(3,5-dimethoxy-phenyl)-vinyl]-phenol] | – |
| 8 | Oc1ccc(-c2ccccc2-c2cc(O)cc(O)c2)cc1 [[1,1';2',1'']-terphenyl-4,3'',5''-triol] | 12 |
| > 100 | COc1cc(/C=C/c2cc(C(C)(C)C)c(O)c(C(C)(C)C)c2)cc(OC)c1 [2,6-di-tert-butyl-4-[(E)-2-(3,5-dimethoxy-phenyl)-vinyl]-phenol] | – |
| 20 | Oc1ccc(-c2ccc(-c3cc(O)cc(O)c3)cc2)cc1 [[1,1';4',1'']-terphenyl-4,3'',5''-triol] | 23 |
| 42 | COc1cc(OC)cc(-c2ccc3cc(O)ccc3c2)c1 [6-(3,5-dimethoxy-phenyl)-naphthalen-2-ol] | 16 |
| > 100 | COc1cc(OC)cc(-c2ccc3cc(OC)ccc3c2)c1 [2-(3,5-Dimethoxy-phenyl)-6-methoxy-naphthalene] | > 100 |
| 23 | COc1cc(/C=C/c2cc(OC)c(O)c(OC)c2)cc(OC)c1 [4-[(E)-2-(3,5-dimethoxy-phenyl)-vinyl]-2,6-dimethoxy-phenol] | > 100 |
| 14 | COc1cc(OC)cc(-c2ccccc2-c2ccc(O)cc2)c1 [3'',5''-dimethoxy-[1,1';2',1'']-terphenyl-4-ol] | 28 |
| 8 | COc1cc(/C=C/c2cccc(OC)c2O)cc(OC)c1 [2-[(E)-2-(3,5-dimethoxyphenyl)vinyl]-6-methoxyphenol] | – |
| > 100 | COc1ccc(-c2ccc(-c3cc(OC)cc(OC)c3)cc2)cc1 [4,3'',5''-trimethoxy-[1,1';4',1'']-terphenyl] | > 100 |
| 10 | COc1ccc(-c2cccc(-c3cc(OC)cc(OC)c3)c2)cc1 [4,3'',5''-trimethoxy-[1,1';3',1'']-terphenyl] | 80 |
| 35 | COc1cc(OC)cc(-c2ccc(-c3ccc(O)cc3)cc2)c1 [3'',5''-dimethoxy-[1,1';4,1'']-terphenyl-4-ol] | 23 |
| 26 | COc1cc(/C=C/c2cccc(O)c2)cc(OC)c1 [3-[(E)-2-(3,5-Dimethoxy-phenyl)-vinyl]-phenol] | > 100 |
| 20 | Oc1ccc(-c2cccc(-c3cc(O)cc(O)c3)c2)cc1 [[1,1';3',1'']-terphenyl-4,3'',5''-triol] | 58 |
| 14 | COc1cc(OC)cc(-c2cccc(-c3ccc(O)cc3)c2)c1 [3'',5''-dimethoxy-[1,1';3',1'']-terphenyl-4-ol] | 20 |
| 28 | Oc1ccc(/C=C/c2cc(O)cc(O)c2)cc1 [5-[(E)-2-(4-hydroxyphenyl)ethenyl]benzene-1,3-diol] | 60 |

| Structure (SMILES) | IC50 [1] [µM] | IC50 [2] [µM] |
| --- | --- | --- |
| COc1ccc(/C=C/c2cc(OC)cc(OC)c2)cc1 | 10 | – |
